In ChEMBL document CHEMBL1122902, “Synthesis of the antileukemic agents 5,10-dideazaaminopterin and 5,10-dideaza-5,6,7,8-tetrahydroaminopterin” (J Med Chem, 1985):

Experiments:
Mus musculus [1] = assay: In vivo activity(%ILS) at optimal dose of 1 mg/kg, by intraperitoneal administration in BDF1 mice against L1210 leukemia cells; assay type: functional; settings: L1210, ip
Mus musculus [2] = assay: In vivo activity (survivors) at optimal dose of 1 mg/kg, by intraperitoneal administration in BDF1 mice against L1210 leukemia cells; […] given as 5/22; assay type: functional
[3] = biological target: T1, Folylpolyglutamate synthase, mitochondrial (Mus musculus) (UniProt P48760); assay: Activity (relative Vmax) was evaluated in vitro by purified mouse liver folate polyglutamate synthetase (FPGS).
T1 sequence (whole entry): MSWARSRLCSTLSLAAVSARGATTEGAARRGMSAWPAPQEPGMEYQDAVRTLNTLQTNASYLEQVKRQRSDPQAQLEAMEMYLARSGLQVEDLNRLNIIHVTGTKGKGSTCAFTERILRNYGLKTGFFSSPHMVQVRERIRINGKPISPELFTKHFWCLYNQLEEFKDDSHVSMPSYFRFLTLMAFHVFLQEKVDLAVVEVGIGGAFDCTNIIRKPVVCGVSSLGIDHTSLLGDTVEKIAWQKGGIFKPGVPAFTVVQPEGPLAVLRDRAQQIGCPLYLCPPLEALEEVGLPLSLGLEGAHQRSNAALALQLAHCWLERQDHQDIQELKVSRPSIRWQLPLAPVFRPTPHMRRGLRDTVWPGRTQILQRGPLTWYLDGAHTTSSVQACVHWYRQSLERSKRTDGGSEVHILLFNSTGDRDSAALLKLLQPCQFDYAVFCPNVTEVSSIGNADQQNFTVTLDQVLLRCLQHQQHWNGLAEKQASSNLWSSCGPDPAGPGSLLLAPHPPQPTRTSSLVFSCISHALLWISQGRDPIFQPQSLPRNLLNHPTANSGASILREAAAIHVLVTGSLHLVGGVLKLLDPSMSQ
Summary of the method: (§1)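 Full saturation curves used duplicate assays at each of six concentrations, usually spanning 0.2–3 apparent Km. Kinetic values were derived by the Cleland method. Each value is expressed as a proportion of the PteGlu value from saturation curves run in the same experiment.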

L1210 [4] = assay: (§2) Inhibitory concentration against the growth of L1210 murine leukemia cells in tissue culture.; assay type: functional, cell-based; settings: Mus musculus
[5] = biological target: T1, Folylpolyglutamate synthase, mitochondrial (Mus musculus); assay: Activity (relative Km ) was evaluated in vitro by purified mouse liver folate polyglutamate synthetase (FPGS).; summary of the method: as §1
Thymidylate synthase = biological target: T2, Thymidylate synthase (Lactobacillus casei, UniProt P00469); assay: In vitro inhibitory concentration against Lactobacillus casei thymidylate synthetase; parameters: species or system Lacticaseibacillus casei
T2 sequence (P00469 whole entry): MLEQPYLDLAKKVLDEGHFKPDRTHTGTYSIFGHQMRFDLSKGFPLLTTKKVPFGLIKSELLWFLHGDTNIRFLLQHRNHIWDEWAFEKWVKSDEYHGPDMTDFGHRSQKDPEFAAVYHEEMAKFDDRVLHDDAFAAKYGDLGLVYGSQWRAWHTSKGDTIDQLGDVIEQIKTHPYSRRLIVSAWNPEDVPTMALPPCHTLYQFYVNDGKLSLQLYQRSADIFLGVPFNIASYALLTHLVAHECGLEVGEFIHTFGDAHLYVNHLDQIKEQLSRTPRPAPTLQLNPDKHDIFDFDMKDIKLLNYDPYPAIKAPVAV

L1210 [6] = assay: as §2; settings: Mus musculus
L1210 [7] = assay: (§3) In vivo activity(%ILS) at optimal dose of 4 mg/kg, by intraperitoneal administration in BDF1 mice against L1210 leukemia cells; assay type: functional; settings: Mus musculus, L1210, ip
Mus musculus [8] = assay: In vivo activity (survivors) at optimal dose of 4 mg/kg, by intraperitoneal administration in BDF1 mice against L1210 leukemia cells; […] given as 0/10; assay type: functional
Mus musculus [9] = organism: Mus musculus; assay: as §2; assay type: functional, cell-based
[10] = biological target: T1, Folylpolyglutamate synthase, mitochondrial (Mus musculus); assay: Activity (relative Km) was evaluated in vitro by purified mouse liver folate polyglutamate synthetase (FPGS).
Summary of the method: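 Partially purified mouse liver FPGS incubated with each substrate for 1 h at 37 °C. Full saturation curves were run in duplicate at six concentrations, usually 0.2–3 apparent Km, and products were isolated. Kinetic constants came from Cleland analysis. Km is expressed relative to PteGlu, taken from saturation curves run in the same experiment.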

Mus musculus [11] = assay: In vivo activity (survivors) at optimal dose of 4mg/kg, by intraperitoneal administration in BDF1 mice against L1210 leukemia cells; […] given as 4/21; assay type: functional
Mus musculus [12] = assay: as §3; assay type: functional; settings: L1210, ip

Compound | Relative Vmax [3] | IC50 (L1210 [4]) [µM] | Relative Km [5] | IC50 (Thymidylate synthase) [µM] | also measured
Nc1nc(N)c2c(n1)NCC(CCc1ccc(C(=O)NC(CCC(=O)O)C(=O)O)cc1)C2 (stereo not given) | 1.61 | 0.0033 | 0.23 | 920 | ILS at 1 mg/kg (Mus musculus [1]): 111%; Survivors (Mus musculus [2]): 5
CN(Cc1cnc2nc(N)nc(N)c2n1)c1ccc(C(=O)N[C@@H](CCC(=O)O)C(=O)O)cc1 [METHOTREXATE] | – | – | – | – | IC50 (L1210 [6]): 0.01 µM; ILS at 4 mg/kg (L1210 [7]): 85%; Survivors (Mus musculus [8]): 0
Nc1nc(=O)c2nc(CNc3ccc(C(=O)N[C@@H](CCC(=O)O)C(=O)O)cc3)cnc2[nH]1 | 1 | – | – | – | Km app [5]: 1 rel
Nc1nc(O)c2c(n1)NCC(CNc1ccc(C(=O)N[C@@H](CCC(=O)O)C(=O)O)cc1)N2 (stereo not given in full) | 1.31 | – | 0.051 | – | –
Nc1nc(N)c2nc(CNc3ccc(C(=O)N[C@@H](CCC(=O)O)C(=O)O)cc3)cnc2n1 [AMINOPTERIN] | 1.5 | 0.0021 | 0.21 | – | –
Nc1nc(O)c2c(n1)NCC(CCc1ccc(C(=O)NC(CCC(=O)O)C(=O)O)cc1)C2 (stereo not given) | 1.24 | – | 0.05 | > 1000 | IC50 (Mus musculus [9]): 0.059 µM
Nc1nc(O)c2cc(CCc3ccc(C(=O)N[C@@H](CCC(=O)O)C(=O)O)cc3)cnc2n1 | 0.9 | – | 0.68 | – | IC50 (Mus musculus [9]): > 100 µM
Nc1nc(N)c2cc(CCc3ccc(C(=O)NC(CCC(=O)O)C(=O)O)cc3)cnc2n1 (stereo not given) | 0.35 | 0.017 | – | 92 | Relative Km [10]: 0.86; Survivors (Mus musculus [11]): 4; ILS at 4 mg/kg (Mus musculus [12]): 130%
Nc1nc2ncc(CCc3ccc(C(=O)N[C@@H](CCC(=O)O)C(=O)O)cc3)cc2c(=O)[nH]1 | – | – | – | 77 | –
